These results are taken from ChEMBL document CHEMBL4425101, “Design, Synthesis, and Characterization of Cyclic Peptidomimetics of the Inducible Nitric Oxide Synthase Binding Epitope That Disrupt the Protein-Protein Interaction Involving SPRY Domain-Containing Suppressor of Cytokine Signaling Box Protein (SPSB) 2 and Inducible Nitric Oxide Synthase” (J Med Chem, 2016).

Assay [1] addresses T1, SPRY domain-containing SOCS box protein 2 (Mus musculus, UniProt O88838).
T1 sequence (O88838 whole entry): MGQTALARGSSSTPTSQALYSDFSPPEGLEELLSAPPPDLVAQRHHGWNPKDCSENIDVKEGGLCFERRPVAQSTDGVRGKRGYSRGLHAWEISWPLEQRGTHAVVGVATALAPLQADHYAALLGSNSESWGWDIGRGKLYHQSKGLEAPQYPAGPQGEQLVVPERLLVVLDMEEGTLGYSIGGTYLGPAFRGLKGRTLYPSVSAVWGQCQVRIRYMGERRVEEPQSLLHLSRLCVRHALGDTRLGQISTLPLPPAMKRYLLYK
As to the kind of experiment: Binding affinity to recombinant GST-tagged mouse SPSB2 (12 to 224 residues) expressed in Escherichia coli BL21 (DE3) by SPR analysis. The procedure, abridged:
(§1)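 SPSB2 amine-coupled to a CM5 sensor chip. Peptidomimetics flowed over at increasing concentrations in running buffer (10 mM HEPES, 150 mM NaCl, 3 mM EDTA, 0.05% Tween 20, pH 7.4) at 25 °C. Sensorgrams fitted to a single-site binding model.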
A general note: Surface plasmon resonance follows binding to a sensor surface in real time, without labels.

Assay [2] deals with T1, SPRY domain-containing SOCS box protein 2. Description: Binding affinity to recombinant GST-tagged mouse SPSB2 (12 to 224 residues) expressed in Escherichia coli BL21 (DE3) by ITC method. The method in brief: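 ITC at 25 °C in 50 mM phosphate pH 7.4, 150 mM NaCl. Cell held 50 μM SPSB2, buffer-exchanged on a PD-10 column; syringe held compound from a 5 mM stock. Stirred at 1000 rpm. One 0.2 μL injection, then 29 injections of 1 μL. KD and ΔH from a nonlinear least-squares fit to a one-set-of-sites (1:1) model.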
On the technique in general: Isothermal titration calorimetry measures the heat released or taken up as one component is titrated into another.

Assay [3] concerns the target T2, SPRY domain-containing SOCS box protein 2 (Mus musculus) (UniProt O88838).
T2 sequence (whole entry): T1 sequence (O88838 whole entry)
As to the kind of experiment: Binding affinity to recombinant GST-tagged mouse SPSB2 (12 to 224 residues) expressed in Escherichia coli BL21 (DE3) assessed as association rate by SPR analysis. The procedure, abridged: as §1

The species entered for assay [4] is Mus musculus. Description: Inhibition of recombinant GST-tagged mouse SPSB2 (12 to 224 residues) expressed in Escherichia coli BL21 (DE3)/ full length iNOS (unknown origin) interaction in LPS/IFN-gamma-stimulated mouse BMDM assessed as reduction in iNOS level preincubated for 2 hrs measured after 1 hr by Western blot analysis. The method in brief:
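Lysates of cultured murine BMDM incubated 2 h with 2.5 μg/mL GST-SPSB2 SPRY domain or GST alone, with or without 10 μM peptidomimetic. Then 1 h with glutathione Sepharose beads to pull down the complex. Bound iNOS detected by reducing SDS-PAGE, anti-iNOS immunoblot and ECL. Membrane reprobed with anti-GST to check loading.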

Assay [5] addresses T2, SPRY domain-containing SOCS box protein 2 (Mus musculus). Description: Ratio of Kd for recombinant GST-tagged mouse SPSB2 (12 to 224 residues) expressed in Escherichia coli BL21 (DE3) by ITC method to Kd for recombinant GST-tagged mouse SPSB2 (12 to 224 residues) expressed in Escherichia coli BL21 by SPR analysis.
Assay [6] has the same target. Description: Potency index, ratio of Ac-DINNNNH2 Kd to compound Kd for recombinant GST-tagged mouse SPSB2 (12 to 224 residues) expressed in Escherichia coli BL21 (DE3) by SPR analysis.
Assay [7] shares this target. Description: Binding affinity to mouse 5-F-Trp-SPSB2 assessed as downward shift of Trp207 residue resonance at protein to compound molar ratio of 1:5 by 19F-NMR spectroscopy. The procedure, abridged:
(§2)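 19F NMR of 5F-Trp-labelled SPSB2 with added peptidomimetic, recorded at 30 °C and 564 MHz on a cryoprobe tuned to 19F.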

The target is the same in assay [8]. Description: Binding affinity to recombinant GST-tagged mouse SPSB2 (12 to 224 residues) expressed in Escherichia coli BL21 (DE3) assessed as dissociation rate by SPR analysis. The method in brief:
as §1

For assay [9] the target is unchanged. Description: Binding affinity to mouse 5-F-Trp-SPSB2 assessed as induction of sharpening of Trp207 resonance by measuring increase in peak height at protein to compound molar ratio of 1:5 by 19F-NMR spectroscopy. The method in brief:
as §2

Activity calls are given as the source filed them. No cut-off for these calls is given here. Where a SMILES comes first, the peptide text is derived from it. Bridges are numbered along the chain shown (N, C = ends).

On to `CC[C@H](C)[C@@H]1NC(=O)[C@H](CC(=O)O)NC(=O)c2ccccc2NC(=O)[C@H](CC(N)=O)NC(=O)[C@H](CC(N)=O)NC(=O)[C@H](CC(N)=O)NC1=O`, for which the Kd in assay [1] was 54 nM; in assay [2] it was 49 nM.
For the molecule `CC[C@H](C)[C@@H]1NC(=O)[C@@H](CC(=O)O)OCc2ccccc2NC(=O)[C@H](CC(N)=O)NC(=O)[C@H](CC(N)=O)NC(=O)[C@@H](CC(N)=O)NC1=O`, the K in assay [3] is 8.6 ×10⁵ /M/s; in [8], 2 ×10⁻² /s. Also, the “Inhibition of SPSB2-iNOS interaction (qualitative)” value (shortened to “Inhibition”) in [4] is “Active”. For the same molecule, the results for the Ratio in assay [5] and in assay [6] were 1.5 and 10, respectively. Moreover, the outcome in [7] was Active.
Regarding `CC[C@H](C)[C@@H]1NC(=O)[C@H](CC(=O)O)OCCNC(=O)[C@H](CC(N)=O)NC(=O)[C@H](CC(N)=O)NC(=O)[C@H](CC(N)=O)NC1=O`, the Kd in assay [1] came to 465 nM; in assay [2], 442 nM.
Take `CC[C@H](C)[C@@H]1NC(=O)[C@@H](CC(=O)O)OCc2ccccc2NC(=O)[C@H](CC(N)=O)NC(=O)[C@H](CC(N)=O)NC(=O)[C@H](CC(N)=O)NC1=O`: the Kd amounted to 29 nM in [1] and 45 nM in assay [2].
Consider H-KEEKDINNNVKKT-OH, for which the Kd in assay [2] came to 13 nM.
With `CC[C@H](C)[C@@H]1NC(=O)[C@@H](CC(=O)O)OCC(=O)N(C)NC(=O)[C@H](CC(N)=O)NC(=O)[C@H](CC(N)=O)NC(=O)[C@H](CC(N)=O)NC1=O`, the Kd in [1] was 99 nM; in [2], 83 nM.
Regarding `CC[C@@H](C)[C@@H]1NC(=O)[C@H](CC(=O)O)OCCNC(=O)[C@@H](CC(N)=O)NC(=O)[C@@H](CC(N)=O)NC(=O)[C@@H](CC(N)=O)NC1=O`, the Activity in assay [9] worked out at 25%. Further, the figures for the K in [3] and in assay [8] were 4.7 ×10⁵ /M/s and 26 ×10⁻² /s, respectively. For the same molecule, the “Inhibition” value in [4] is “Active”. In addition, in [7], the outcome was inactive.
For `CC[C@H](C)[C@@H]1NC(=O)[C@H](CC(=O)O)NC(=O)[C@H](C(C)C)NC(=O)[C@@H](NC(C)=O)CSSC[C@@H](C(N)=O)NC(=O)[C@H](CC(N)=O)NC(=O)[C@H](CC(N)=O)NC(=O)[C@H](CC(N)=O)NC1=O` (Ac-CVDINNNC-NH2; disulfide 1-8), in assay [7], the outcome was Active.
On to `CC[C@H](C)[C@@H]1NC(=O)[C@@H](CC(=O)O)OCC(=O)N(C)NC(=O)[C@H](CC(N)=O)NC(=O)[C@H](CC(N)=O)NC(=O)[C@@H](CC(N)=O)NC1=O`, for which the K in [3] was determined as 11.9 ×10⁵ /M/s; in assay [8], 8 ×10⁻² /s. Also, in [4], the “Inhibition” value was “Active”. Moreover, the result in [7] was Active.
For the molecule `CC[C@H](C)[C@@H]1NC(=O)[C@@H](CC(=O)O)NC(=O)c2ccccc2NC(=O)[C@H](CC(N)=O)NC(=O)[C@H](CC(N)=O)NC(=O)[C@@H](CC(N)=O)NC1=O`, the K in assay [3] was found to be 11 ×10⁵ /M/s; in assay [8], 6 ×10⁻² /s. Besides, the “Inhibition” value in assay [4] was “Active”. Also, the result in [7] was Active.

The term Kd denotes the free concentration of one partner at which half of the binding sites on the other are occupied at equilibrium, for simple one-to-one binding.
